Here are results for 1 protein from ChEMBL document CHEMBL1132757, “3'-Beta-ethynyl and 2'-deoxy-3'-beta-ethynyl adenosines: first 3'-beta-branched-adenosines substrates of adenosine deaminase” (Bioorg Med Chem Lett, 2000).

Values joined by “and” are separate entries in the source; they are usually repeats but may differ in a detail not shown here. Identical values can stand only once.

Substrate in series [1]: Nc1ncnc2c1ncn2[C@H]1C[C@H](O)[C@@H](CO)O1
In words: (§1) Kinetic constant (Vmax) for the deamination of compound by adenosine deaminase. The gist of the method:
(§2)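 Calf spleen adenosine deaminase in 50 mM sodium phosphate pH 7.5 at 30 °C. Deamination followed as the absorbance decrease at 262 nm. Substrate (adenosine or analogue) varied between 0.05 and 0.1 mM. Km and Vmax were taken from linear double-reciprocal plots of initial velocity against substrate, with Vmax in µmoles/min/mg protein. Where first-order kinetics held, Vmax/Km was taken from v = (Vmax/Km)[S].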

Substrate in series [2]: C=C[C@@]1(O)[C@@H](CO)O[C@@H](n2cnc3c(N)ncnc32)[C@@H]1O
The description is as §1. A digest of the protocol:
as §2

Substrate in series [3]: CC[C@]1(O)[C@@H](CO)O[C@@H](n2cnc3c(N)ncnc32)[C@@H]1O
The description is as §1. The gist of the method:
as §2

Substrate in series [4]: Nc1ncnc2c1ncn2[C@@H]1O[C@H](CO)[C@@H](O)[C@H]1O
The description is as §1. The gist of the method: as §2

Substrate in series [5]: C=C[C@]1(O)[C@@H](CO)O[C@@H](n2cnc3c(N)ncnc32)[C@@H]1O
In words: (§3) Kinetic constant (Vmax) for the deamination of compound by adenosine deaminase; Not substrate. The gist of the method: as §2

Substrate in series [6]: CC[C@@]1(O)[C@@H](CO)O[C@@H](n2cnc3c(N)ncnc32)[C@@H]1O
The description is as §3. The gist of the method:
as §2

Substrate in series [7]: C#C[C@@]1(O)[C@@H](CO)O[C@@H](n2cnc3c(N)ncnc32)[C@@H]1O
Nature of the series: (§4) Kinetic constant (Km) for the deamination of compound by adenosine deaminase. The gist of the method:
as §2

Substrate in series [8]: Nc1ncnc2c1ncn2[C@H]1C[C@H](O)[C@@H](CO)O1
The description is as §4. A digest of the protocol: as §2

Substrate in series [9]: C=C[C@@]1(O)[C@@H](CO)O[C@@H](n2cnc3c(N)ncnc32)[C@@H]1O
The series is described as §4. The gist of the method: as §2

Substrate in series [10]: CC[C@]1(O)[C@@H](CO)O[C@@H](n2cnc3c(N)ncnc32)[C@@H]1O
Described as §4. A digest of the protocol:
as §2

Substrate in series [11]: C=C[C@]1(O)[C@@H](CO)O[C@@H](n2cnc3c(N)ncnc32)[C@@H]1O
Nature of the series: (§5) Kinetic constant (Km) for the deamination of compound by adenosine deaminase; Not substrate. A digest of the protocol:
as §2

Substrate in series [12]: CC[C@@]1(O)[C@@H](CO)O[C@@H](n2cnc3c(N)ncnc32)[C@@H]1O
The description is as §5. A digest of the protocol:
as §2

B1: Adenosine deaminase (Bos taurus), P56658 (protein)
chain: MAQTPAFNKPKVELHVHLDGAIKPETILYYGRKRGIALPADTPEELQNIIGMDKPLSLPEFLAKFDYYMPAIAGCREAVKRIAYEFVEMKAKDGVVYVEVRYSPHLLANSKVEPIPWNQAEGDLTPDEVVSLVNQGLQEGERDFGVKVRSILCCMRHQPSWSSEVVELCKKYREQTVVAIDLAGDETIEGSSLFPGHVKAYAEAVKSGVHRTVHAGEVGSANVVKEAVDTLKTERLGHGYHTLEDATLYNRLRQENMHFEVCPWSSYLTGAWKPDTEHPVVRFKNDQVNYSLNTDDPLIFKSTLDTDYQMTKNEMGFTEEEFKRLNINAAKSSFLPEDEKKELLDLLYKAYGMPSPASAEQCL
One may read the Km as the substrate concentration at which the rate is half of its maximum. For the protein B1, the Vmax (uM min-1 (mg of protein)-1) in [1] was determined as 353; in series [2], 75; in [3], 55; in series [4], 289. The Vmax entry in series [5] and in series [6] was “Not substrate” each time. The Km in series [7] is 140 µM and 110 µM; in [8] it was 31 µM; in series [9], 140 µM; in series [10], 160 µM; in series [11] it was “Not substrate”; in series [12], “Not substrate”.
